{"source": "paper PMC5237706", "about": "(Acta Pharmaceutica Sinica. B, 2016)", "key": {"human hepatic L02 cells": {"system": "human hepatic L02 cells", "experiment": "Antiproliferative activity, SRB assay, L02", "type": "cell-based", "summary_of_the_method": "(§1)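 Cells seeded at 5×10^4/well and grown 24 h, then exposed to test compound (DMSO stock) for 24 h or 48 h. Processed by standard SRB method with absorbance at 540 nm. IC50 from log plot of percent of control vs concentration. HepG2 kept in RPMI 1640; L02 and WI38 in DMEM; all with 10% FBS, 1% penicillin–streptomycin, 37 °C, 5% CO2. TI = IC50 normal cells / IC50 HepG2.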"}, "[1]": {"system": "diploid human WI38 fibroblasts", "experiment": "Antiproliferative activity, SRB assay, WI38", "type": "cell-based", "summary_of_the_method": "as §1"}, "GSH-Px": {"system": "GSH-Px", "experiment": "Mitochondrial GSH-Px activity", "type": "biochemical, rat", "details": "10 μmol/L, 15 and 30 min", "summary_of_the_method": "(§2)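 Energized liver mitochondria from male Wistar rats incubated with test compound (10 μmol/L) for 15 or 30 min. Then sonicated in 5 s pulses for 5 cycles. SOD, GSH-Px and CAT activities measured with commercial kits per instructions. Mean±SEM of three independent experiments.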"}, "mitochondrial SOD": {"system": "mitochondrial SOD", "experiment": "Mitochondrial SOD activity", "type": "biochemical, rat", "details": "10 μmol/L, 15 and 30 min", "summary_of_the_method": "as §2"}, "[2]": {"system": "lipid peroxidation in the energized hepatic mitochondria", "experiment": "Mitochondrial lipid peroxidation induced by FeCl2/ascorbate", "type": "biochemical, rat", "details": "for inhibition of lipid peroxidation at 6 μmol/L: Fig. 1B", "summary_of_the_method": "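Rat liver mitochondria (1 mg/mL, standard medium pH 7.4) with test compound (6 μmol/L). Peroxidation started with FeCl2 20 μmol/L/ascorbate 100 μmol/L and run 30 min. TCA-TBA-HCl stock plus 0.02% BHT added, then heated 15 min in a hot-water bath, cooled and centrifuged. A532 read; MDA calculated with ε532=1.5×10^5 mol/(L·cm). Three independent experiments.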"}, "[3]": {"system": "H2O2 production in energized hepatic mitochondria", "experiment": "Mitochondrial H2O2 production", "type": "biochemical, rat", "details": "DCFDA, Fig. 2B", "summary_of_the_method": "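DCFDA (8 μmol/L) added to energized rat hepatic mitochondria (1 mg/mL) in standard medium (sucrose 250, HEPES 10, glutamate 10, malate 5 mmol/L; pH 7.4). Test compound added; incubated 15 or 30 min in the dark at 25 °C. Fluorescence ex 485/em 521 nm, expressed as percent of control. Mean±SEM, three independent experiments.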"}, "CAT": {"molecular_target": "T1, CAT (Rattus norvegicus, UniProt P04762)", "T1 sequence (P04762 1-527)": "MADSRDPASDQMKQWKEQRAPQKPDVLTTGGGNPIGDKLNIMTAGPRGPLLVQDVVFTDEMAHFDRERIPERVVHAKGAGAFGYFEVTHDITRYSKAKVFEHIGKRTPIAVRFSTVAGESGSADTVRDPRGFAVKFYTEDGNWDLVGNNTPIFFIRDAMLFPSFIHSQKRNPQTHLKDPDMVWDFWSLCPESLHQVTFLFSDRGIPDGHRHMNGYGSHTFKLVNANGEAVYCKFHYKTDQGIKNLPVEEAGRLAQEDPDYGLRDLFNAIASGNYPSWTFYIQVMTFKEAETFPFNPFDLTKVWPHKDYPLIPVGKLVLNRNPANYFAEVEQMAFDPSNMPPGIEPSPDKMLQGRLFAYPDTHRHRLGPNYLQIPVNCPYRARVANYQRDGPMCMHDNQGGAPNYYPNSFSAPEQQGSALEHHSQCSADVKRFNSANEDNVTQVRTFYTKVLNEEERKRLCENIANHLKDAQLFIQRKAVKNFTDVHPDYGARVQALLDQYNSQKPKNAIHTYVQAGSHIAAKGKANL", "experiment": "Mitochondrial CAT activity", "type": "biochemical", "details": "10 μmol/L, 15 and 30 min", "summary_of_the_method": "as §2"}, "[4]": {"system": "human hepatoma HepG2 cells", "experiment": "Antiproliferative activity, SRB assay, HepG2", "type": "cell-based", "details": "for TI 24 h / TI 48 h: TI=IC50 L02 normal cell/IC50 HepG2 cancer cell", "summary_of_the_method": "as §1"}, "[5]": {"system": "energized hepatic mitochondria (mPTP opening)", "experiment": "Mitochondrial swelling", "type": "biochemical, rat", "details": "Fig. 5B; for induction of mitochondrial swelling at 10 μmol/L: 10 μmol/L alone", "summary_of_the_method": "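Energized rat hepatic mitochondria (1 mg/mL) in sucrose/HEPES/glutamate/malate medium, pH 7.4. Swelling followed as apparent A540 change after adding test compound (concentration series; 10 μmol/L alone or with Ca2+ 0.1 μmol/L). CsA 1 μmol/L added to suspensions containing 20 μmol/L compound. […]; mean±SEM of three independent experiments.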"}, "[6]": {"system": "cyt c release from energized mitochondria", "experiment": "Cyt c release from mitochondria", "type": "biochemical, rat", "details": "Fig. 7D"}}, "note": "Where two headings read alike, the source gives them in different places."}
{"smiles": "CCCC[P+](c1ccccc1)(c1ccccc1)c1ccccc1", "note": "[ButylTPP]", "values": [{"measurement": "IC50", "setting": "human hepatic L02 cells; read-out: IC50 L02 24 h, L02, 24 h, SRB", "result": "121 ± 9.97", "unit": "µM"}, {"measurement": "IC50", "setting": "human hepatic L02 cells; read-out: IC50 L02 48 h, L02, 48 h, SRB", "result": "71.4 ± 6.64", "unit": "µM"}, {"measurement": "IC50", "setting": "[1]; read-out: IC50 WI38 24 h, WI38, 24 h, SRB", "result": "179 ± 3.73", "unit": "µM"}, {"measurement": "IC50", "setting": "[1]; read-out: IC50 WI38 48 h, WI38, 48 h, SRB", "result": "88.5 ± 3.95", "unit": "µM"}, {"measurement": "effect on GSH-Px activity", "setting": "GSH-Px", "result": "did not alter"}, {"measurement": "effect on SOD activity", "setting": "mitochondrial SOD", "result": "did not alter"}, {"measurement": "inhibition of lipid peroxidation at 6 μmol/L", "setting": "[2]", "result": "ineffective"}, {"measurement": "effect on endogenous H2O2 levels at 10 μmol/L", "setting": "[3]", "result": "did not affect"}, {"measurement": "effect on CAT activity", "setting": "CAT", "result": "did not alter"}, {"measurement": "TI 24 h", "setting": "[4]", "result": 4.76}, {"measurement": "TI 48 h", "setting": "[4]", "result": 5.58}, {"measurement": "IC50", "setting": "[4]; read-out: IC50 HepG2 24 h, HepG2, 24 h, SRB", "result": "25.4 ± 1.02", "unit": "µM"}, {"measurement": "IC50", "setting": "[4]; read-out: IC50 HepG2 48 h, HepG2, 48 h, SRB", "result": "12.8 ± 0.87", "unit": "µM"}, {"measurement": "induction of mitochondrial swelling at 10 μmol/L", "setting": "[5]", "result": "triggered swelling"}, {"measurement": "induction of cyt c release at 10 μmol/L", "setting": "[6]", "result": "had no effects"}]}
{"smiles": "O=C(O)/C=C/c1ccc(O)c(O)c1", "note": "[CaA, caffeic acid]", "values": [{"measurement": "IC50", "setting": "human hepatic L02 cells; Homo sapiens, L02, 24 h, read-out: IC50 L02 24 h", "result": "403 ± 18.9", "unit": "µM"}, {"measurement": "IC50", "setting": "human hepatic L02 cells; Homo sapiens, L02, 48 h, read-out: IC50 L02 48 h", "result": "156 ± 8.83", "unit": "µM"}, {"measurement": "IC50", "setting": "[1]; Homo sapiens, WI-38, 24 h, read-out: IC50 WI38 24 h", "result": "281 ± 9.47", "unit": "µM"}, {"measurement": "IC50", "setting": "[1]; Homo sapiens, WI-38, 48 h, read-out: IC50 WI38 48 h", "result": "198 ± 7.78", "unit": "µM"}, {"measurement": "inhibition of lipid peroxidation at 6 μmol/L", "setting": "[2]", "result": "ineffective"}, {"measurement": "effect on lipid peroxidation, various concentrations", "setting": "[2]; Fig. 1A", "result": "no effect"}, {"measurement": "IC50", "setting": "[4]; Homo sapiens, HepG2, 24 h, read-out: IC50 HepG2 24 h, HepG2, 24 h, SRB", "result": "201 ± 3.88", "unit": "µM"}, {"measurement": "IC50", "setting": "[4]; Homo sapiens, HepG2, 48 h, read-out: IC50 HepG2 48 h, HepG2, 48 h, SRB", "result": "93 ± 1.35", "unit": "µM"}, {"measurement": "TI 24 h", "setting": "[4]", "result": 2.01}, {"measurement": "TI 48 h", "setting": "[4]", "result": 1.68}, {"measurement": "mitochondrial swelling with Ca2+", "setting": "[5]; 10 μmol/L + 0.1 μmol/L Ca2+", "result": "failed to cause swelling"}, {"measurement": "induction of mitochondrial swelling at 10 μmol/L", "setting": "[5]", "result": "neither MitoCA nor CaA induced swelling"}, {"measurement": "induction of cyt c release at 10 μmol/L", "setting": "[6]", "result": "had no effects"}]}
